Assay results reported in ChEMBL document CHEMBL3784976 (J Med Chem, 2016).

Legend:
[1] = target: T1, Transient receptor potential cation channel subfamily A member 1 (Homo sapiens, UniProt O75762); assay: Antagonist activity at human TRPA1 expressed in tetracycline-inducible T-REx expression system transfected CHO cells assessed as inhibition of AITC-induced Ca2+ influx preincubated for 2 mins followed by AITC addition measured for 2 mins by Fluo-4 dye based FLIPR assay; assay type: cell-based
T1 sequence (O75762 whole entry): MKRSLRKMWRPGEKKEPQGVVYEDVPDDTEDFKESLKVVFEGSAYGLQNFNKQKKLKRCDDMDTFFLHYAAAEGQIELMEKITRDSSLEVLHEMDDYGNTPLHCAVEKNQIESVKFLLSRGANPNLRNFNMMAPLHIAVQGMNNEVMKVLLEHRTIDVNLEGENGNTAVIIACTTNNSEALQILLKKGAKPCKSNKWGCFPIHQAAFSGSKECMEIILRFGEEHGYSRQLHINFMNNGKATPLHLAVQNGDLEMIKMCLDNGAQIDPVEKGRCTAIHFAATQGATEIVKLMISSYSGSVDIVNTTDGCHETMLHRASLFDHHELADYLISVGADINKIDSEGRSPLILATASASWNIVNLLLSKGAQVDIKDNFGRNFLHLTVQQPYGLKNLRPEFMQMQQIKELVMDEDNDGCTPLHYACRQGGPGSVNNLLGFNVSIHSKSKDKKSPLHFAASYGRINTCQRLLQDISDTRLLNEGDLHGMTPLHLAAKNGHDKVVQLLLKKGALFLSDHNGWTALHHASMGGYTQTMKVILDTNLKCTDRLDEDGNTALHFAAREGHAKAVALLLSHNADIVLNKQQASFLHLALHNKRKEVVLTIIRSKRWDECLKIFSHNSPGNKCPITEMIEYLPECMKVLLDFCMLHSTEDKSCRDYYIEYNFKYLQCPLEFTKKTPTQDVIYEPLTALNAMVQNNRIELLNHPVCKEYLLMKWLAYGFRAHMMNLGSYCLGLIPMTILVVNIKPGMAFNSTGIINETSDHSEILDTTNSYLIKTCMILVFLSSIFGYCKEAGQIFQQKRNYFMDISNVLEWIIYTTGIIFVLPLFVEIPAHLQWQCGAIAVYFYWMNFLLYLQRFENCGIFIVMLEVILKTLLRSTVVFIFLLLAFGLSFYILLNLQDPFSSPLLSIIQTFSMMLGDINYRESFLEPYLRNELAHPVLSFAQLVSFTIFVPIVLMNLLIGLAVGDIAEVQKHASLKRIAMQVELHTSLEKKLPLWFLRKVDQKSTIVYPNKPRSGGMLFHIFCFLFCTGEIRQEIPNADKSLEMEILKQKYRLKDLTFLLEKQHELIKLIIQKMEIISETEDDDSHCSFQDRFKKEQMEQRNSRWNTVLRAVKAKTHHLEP

[2] = target: T2, Transient receptor potential cation channel subfamily A member 1 (Rattus norvegicus, UniProt Q6RI86); assay: Antagonist activity at rat TRPA1 expressed in tetracycline-inducible T-REx expression system transfected CHO cells assessed as inhibition of AITC-induced Ca2+ influx preincubated for 2 mins followed by AITC addition measured for 2 mins by Fluo-4 dye based FLIPR assay; assay type: cell-based
T2 sequence (Q6RI86 whole entry): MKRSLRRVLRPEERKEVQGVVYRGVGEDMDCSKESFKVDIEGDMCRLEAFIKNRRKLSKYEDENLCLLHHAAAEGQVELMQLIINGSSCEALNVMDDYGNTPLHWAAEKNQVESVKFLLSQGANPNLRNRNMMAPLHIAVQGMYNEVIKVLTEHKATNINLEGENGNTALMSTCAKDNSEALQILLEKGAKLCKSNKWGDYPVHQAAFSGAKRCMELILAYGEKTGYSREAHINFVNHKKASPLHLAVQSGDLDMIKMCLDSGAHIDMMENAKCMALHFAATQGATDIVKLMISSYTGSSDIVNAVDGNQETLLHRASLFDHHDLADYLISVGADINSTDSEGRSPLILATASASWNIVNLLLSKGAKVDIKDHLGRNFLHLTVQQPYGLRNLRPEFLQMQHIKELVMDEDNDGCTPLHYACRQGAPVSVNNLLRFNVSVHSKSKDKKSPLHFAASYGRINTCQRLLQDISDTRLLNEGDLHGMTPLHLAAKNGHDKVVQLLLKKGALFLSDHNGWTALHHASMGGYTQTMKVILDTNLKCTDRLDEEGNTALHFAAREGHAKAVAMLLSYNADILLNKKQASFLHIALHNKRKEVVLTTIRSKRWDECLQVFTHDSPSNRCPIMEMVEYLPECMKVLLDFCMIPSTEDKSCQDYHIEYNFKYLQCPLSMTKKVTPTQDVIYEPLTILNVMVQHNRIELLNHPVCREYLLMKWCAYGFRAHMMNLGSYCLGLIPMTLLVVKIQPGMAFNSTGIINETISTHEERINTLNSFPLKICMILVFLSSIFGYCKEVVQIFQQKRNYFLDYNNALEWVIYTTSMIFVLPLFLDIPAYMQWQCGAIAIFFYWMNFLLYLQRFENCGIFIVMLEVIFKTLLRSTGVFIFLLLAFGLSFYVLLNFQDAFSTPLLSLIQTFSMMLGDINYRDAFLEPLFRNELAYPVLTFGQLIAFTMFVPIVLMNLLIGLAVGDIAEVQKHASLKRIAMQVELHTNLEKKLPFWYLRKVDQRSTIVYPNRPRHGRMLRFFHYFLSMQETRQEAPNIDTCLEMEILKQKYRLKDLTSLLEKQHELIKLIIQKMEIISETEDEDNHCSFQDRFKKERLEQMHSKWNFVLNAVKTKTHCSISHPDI

[3] = Apparent intrinsic clearance in rat liver microsomes; assay type: ADME; settings: read-out: CLH(app)
[4] = Apparent intrinsic clearance in human liver microsomes; assay type: ADME; settings: read-out: CLH(app)
Rattus norvegicus [5] = assay: fCmax in rat at 30 mg/kg, po; assay type: ADME, organism-based; settings: in vivo
In short: (§1)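 Rats dosed orally at 30 mg/kg, or 10 mg/kg for one analogue, in 1% Tween 80/2% HPMC/97% water with methanesulfonic acid, pH 2.2.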

[6] = Cmax in rat at 30 mg/kg, po; assay type: ADME, organism-based; design: dose 30 mg/kg, route oral; settings: in vivo
In short: (§2)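 Rat oral PK at 30 mg/kg (10 mg/kg for one analogue) in 1% Tween 80/2% HPMC/97% water with methanesulfonic acid, pH 2.2.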

[7] = Fraction unbound in rat plasma; assay type: ADME, cell-free
[8] = Volume of distribution at steady state in rat at 0.5 mg/kg, iv as single dose; assay type: ADME, organism-based; settings: in vivo, read-out: Vdss
In short: (§3)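 Single intravenous dose of 0.5 mg/kg given to rats, formulated in 100% DMSO.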

[9] = Half life in rat at 0.5 mg/kg, iv administered as single dose; assay type: ADME, organism-based; settings: in vivo; in short: as §3
[10] = AUC (infinity) in rat at 30 mg/kg, po; assay type: ADME, organism-based; design: dose 30 mg/kg, time infinity, route oral; settings: in vivo; in short: as §2
[11] = Tmax in rat at 30 mg/kg, po; assay type: ADME, organism-based; settings: in vivo; in short: as §1
[12] = Half life in rat at 30 mg/kg, po; assay type: ADME, organism-based; settings: in vivo; in short: as §1
[13] = Oral bioavailability in rat at 30 mg/kg; assay type: ADME, organism-based; settings: in vivo; in short: as §1
[14] = target: T2, Transient receptor potential cation channel subfamily A member 1; assay: Antagonist activity at rat TRPA1 expressed in tetracycline-inducible T-REx expression system transfected CHO cells assessed as inhibition of AITC-induced 45Ca2+ uptake preincubated for 1 min followed by AITC addition measured after 12 mins; assay type: cell-based
[15] = target: T1, Transient receptor potential cation channel subfamily A member 1; assay: Antagonist activity at human TRPA1 expressed in tetracycline-inducible T-REx expression system transfected CHO cells assessed as inhibition of AITC-induced 45Ca2+ uptake preincubated for 1 min followed by AITC addition measured after 12 mins; assay type: cell-based
[16] = target: T2, Transient receptor potential cation channel subfamily A member 1; assay: Agonist activity at rat TRPA1 expressed in tetracycline-inducible T-REx expression system transfected CHO cells by 45Ca2+ uptake assay; assay type: cell-based
[17] = target: T1, Transient receptor potential cation channel subfamily A member 1; assay: Agonist activity at human TRPA1 expressed in tetracycline-inducible T-REx expression system transfected CHO cells by 45Ca2+ uptake assay; assay type: cell-based
[18] = Clearance in rat at 0.5 mg/kg, iv as single dose; assay type: ADME, organism-based; settings: in vivo
Rattus norvegicus [19] = assay: Unbound clearance in rat at 0.5 mg/kg, iv as single dose; assay type: ADME, organism-based; settings: in vivo; in short: as §3
[20] = Ratio of fCmax in rat at 30 mg/kg, po to IC50 for rat TRPA1 expressed in tetracycline-inducible T-REx expression system transfected CHO cells by 45Ca2+ uptake assay
Liver microsome [21] = assay: Drug metabolism in rat liver microsomes assessed as 3-((3-(2-(4-Chlorophenyl)-2-hydroxyethyl)-1,2,4-oxadiazol-5-yl)-methyl)pyrido[2,3-d]pyrimidin-4(3H)-one formation; assay type: ADME
Liver microsome [22] = assay: Drug metabolism in human liver microsomes assessed as 3-((3-(2-(4-Chlorophenyl)-2-hydroxyethyl)-1,2,4-oxadiazol-5-yl)-methyl)pyrido[2,3-d]pyrimidin-4(3H)-one formation; assay type: ADME
[23] = target: T1, Transient receptor potential cation channel subfamily A member 1; assay: Agonist activity at human TRPA1 expressed in tetracycline-inducible T-REx expression system transfected CHO cells assessed as increase in Ca2+ influx measured for 2 mins by Fluo-4 dye based FLIPR assay; assay type: cell-based
In short: (§4)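 FLIPR Tetra Ca2+ flux with Fluo-4 NW dye plus probenecid. Cells were seeded 24 h ahead in medium with […]. Dye loading ran 30 min at 37 °C, then 30 min at RT. Compound was added and agonist signal read for 2 min. Data were expressed as POC of DMSO (low) vs saturating AITC (high: 15 μM human, 200 μM rat) and fitted to a four-parameter equation.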

[24] = target: T2, Transient receptor potential cation channel subfamily A member 1; assay: Agonist activity at rat TRPA1 expressed in tetracycline-inducible T-REx expression system transfected CHO cells assessed as increase in Ca2+ influx measured for 2 mins by Fluo-4 dye based FLIPR assay; assay type: cell-based; in short: as §4
[25] = target: Transient receptor potential cation channel subfamily V member 1 (Homo sapiens, UniProt Q8NER1); assay: Antagonist activity at human TRPV1 expressed in CHO cells assessed as inhibition of capsaicin-induced Ca2+ influx preincubated for 2.5 mins followed by capsaicin addition measured for 1 min by luminescence assay; assay type: cell-based
Sequence of Transient receptor potential cation channel subfamily V member 1 (Q8NER1 whole entry): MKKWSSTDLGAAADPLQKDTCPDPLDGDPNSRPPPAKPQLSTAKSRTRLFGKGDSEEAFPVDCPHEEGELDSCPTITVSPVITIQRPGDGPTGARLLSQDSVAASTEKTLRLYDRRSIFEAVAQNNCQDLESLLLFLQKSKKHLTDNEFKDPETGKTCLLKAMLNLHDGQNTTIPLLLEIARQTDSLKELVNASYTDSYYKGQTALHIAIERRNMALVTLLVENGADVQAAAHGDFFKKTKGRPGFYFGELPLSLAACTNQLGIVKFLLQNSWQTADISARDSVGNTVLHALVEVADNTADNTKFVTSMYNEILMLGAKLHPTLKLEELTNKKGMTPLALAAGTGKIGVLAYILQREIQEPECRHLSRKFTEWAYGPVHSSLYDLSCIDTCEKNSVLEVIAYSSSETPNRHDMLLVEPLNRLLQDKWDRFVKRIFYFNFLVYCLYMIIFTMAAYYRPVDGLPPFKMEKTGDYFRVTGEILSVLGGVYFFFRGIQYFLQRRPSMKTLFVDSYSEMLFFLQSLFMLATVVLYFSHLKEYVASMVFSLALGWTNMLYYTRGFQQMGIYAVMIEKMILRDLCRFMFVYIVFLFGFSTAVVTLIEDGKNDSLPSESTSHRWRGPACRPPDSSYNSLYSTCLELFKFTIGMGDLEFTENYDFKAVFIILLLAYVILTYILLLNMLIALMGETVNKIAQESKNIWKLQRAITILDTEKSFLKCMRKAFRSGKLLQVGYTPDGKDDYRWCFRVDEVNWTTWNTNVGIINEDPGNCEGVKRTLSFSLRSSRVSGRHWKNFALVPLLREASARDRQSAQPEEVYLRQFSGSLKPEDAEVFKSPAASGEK

[26] = target: Transient receptor potential cation channel subfamily V member 3 (Rattus norvegicus); assay: Antagonist activity at rat TRPV3 expressed in tetracycline-inducible T-REx expression system transfected CHO cells assessed as inhibition of […]-induced Ca2+ influx preincubated for 1 min followed by […] addition measured for 1 min by luminescence assay
[27] = AUC (infinity) in rat at 10 mg/kg, po; assay type: ADME, organism-based; design: dose 10 mg/kg, time infinity, route oral; settings: in vivo; in short: as §2
Rattus norvegicus [28] = assay: fCmax in rat at 10 mg/kg, po; assay type: ADME, organism-based; settings: in vivo; in short: as §1
[29] = Tmax in rat at 10 mg/kg, po; assay type: ADME, organism-based; settings: in vivo; in short: as §1
[30] = Half life in rat at 10 mg/kg, po; assay type: ADME, organism-based; settings: in vivo; in short: as §1
[31] = Cmax in rat at 10 mg/kg, po; assay type: ADME, organism-based; design: dose 10 mg/kg, route oral; settings: in vivo; in short: as §2
[32] = Ratio of fCmax in rat at 10 mg/kg, po to IC50 for rat TRPA1 expressed in tetracycline-inducible T-REx expression system transfected CHO cells by 45Ca2+ uptake assay
In short: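 Rat oral PK dosed at 10 mg/kg in 1% Tween 80/2% HPMC/97% water/methanesulfonic acid pH 2.2. Unbound Cmax divided by rat TRPA1 45Ca2+ IC50.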

Compound	IC50 [1]	IC50 [2]	microsomal CLint [3]	microsomal CLint [4]	further results
Cc1ccc2c(=O)n(CC(=O)NCCc3ccc(Cl)cc3)cnc2c1	> 4200 nM	> 16700 nM	829 µL/min/mg	144 µL/min/mg	–
Cc1cccc2c(=O)n(CC(=O)NCCc3ccccc3)cnc12	> 8330 nM	–	–	–	–
COc1cccc2c(=O)n(CC(=O)NCCc3ccc(Cl)cc3)cnc12	1460 nM	2150 nM	455 µL/min/mg	34 µL/min/mg	–
O=C(Cn1cnc2cnccc2c1=O)NCCc1ccc(Cl)cc1	1710 nM	1080 nM	179 µL/min/mg	14 µL/min/mg	–
COc1cccc(CCNC(=O)Cn2cnc3c(C)cccc3c2=O)c1	> 16700 nM	> 16700 nM	–	–	–
O=C(Cn1cnc2ccccc2c1=O)NCCc1ccc(Cl)cc1	> 16700 nM	–	104 µL/min/mg	31 µL/min/mg	–
N#Cc1cccc2c(=O)n(CC(=O)NCCc3ccc(Cl)cc3)cnc12	201 nM	56 nM	297 µL/min/mg	49 µL/min/mg	–
C/C(=C\c1nc(Cn2cnc3ncccc3c2=O)no1)c1ccc(Cl)cc1	–	–	–	–	fCmax (Rattus norvegicus [5]): 0.1 µM; Cmax [6]: 8 µM; fraction unbound [7]: 0.012; Vd [8]: 1.4 L/kg; half-life [9]: 4.2 h; AUC(0-inf) [10]: 94.9 µM·h; Tmax [11]: 2.7 h; half-life [12]: 5.1 h; bioavailability [13]: 32%
O=c1c2cccnc2ncn1Cc1noc(CCc2ccc(Cl)cc2)n1	156 nM	89 nM	122 µL/min/mg	35 µL/min/mg	fCmax (Rattus norvegicus [5]): 1 µM; Cmax [6]: 10.3 µM; fraction unbound [7]: 0.093; IC50 [14]: 411 nM; IC50 [15]: 1580 nM; EC50 [16]: > 40000 nM; EC50 [17]: > 40000 nM; clearance [18]: 36.7 mL/min/kg; CL free (Rattus norvegicus [19]): 400 mL/min/kg; Vd [8]: 1 L/kg; half-life [9]: 0.4 h; AUC(0-inf) [10]: 19.2 µM·h; Tmax [11]: 0.5 h; half-life [12]: 4 h; bioavailability [13]: 52%; Ratio [20]: 3
Cn1cnc2ncn(Cc3noc(CCc4ccc(Cl)cc4)n3)c(=O)c21	211 nM	136 nM	44 µL/min/mg	19 µL/min/mg	–
Cc1cccc2ncn(CC(=O)NCCc3ccc(Cl)cc3)c(=O)c12	70 nM	112 nM	736 µL/min/mg	301 µL/min/mg	–
O=C(Cn1cnc2ncccc2c1=O)NCCc1ccc(Cl)cc1	1180 nM	1170 nM	18 µL/min/mg	< 14 µL/min/mg	–
COc1ccc(CCNC(=O)Cn2cnc3c(C)cccc3c2=O)cc1	–	1370 nM	–	–	–
O=c1c2cccnc2ncn1Cc1nc(CC(F)c2ccc(Cl)cc2)no1 (racemic)	41 nM	31 nM	94 µL/min/mg	56 µL/min/mg	–
O=C(Cn1cnc2c(F)cccc2c1=O)NCCc1ccc(Cl)cc1	1330 nM	791 nM	186 µL/min/mg	40 µL/min/mg	–
O=c1c2cccnc2ncn1Cc1nc(CCc2ccc(Cl)cc2)no1	41 nM	21 nM	131 µL/min/mg	32 µL/min/mg	fraction unbound [7]: 0.144; Drug metabolism (Liver microsome [21]): metabolite_detected; Drug metabolism (Liver microsome [22]): metabolite_detected; IC50 [14]: 120 nM; IC50 [15]: 376 nM; EC50 [16]: > 40000 nM; EC50 [17]: > 40000 nM; clearance [18]: 98.3 mL/min/kg; Vd [8]: 2 L/kg; half-life [9]: 0.3 h
Cc1ccc2ncn(CC(=O)NCCc3ccc(Cl)cc3)c(=O)c2c1	265 nM	287 nM	–	–	–
Cc1ccnc2ncn(Cc3nc(CCc4ccc(Cl)cc4)no3)c(=O)c12	16 nM	35 nM	> 399 µL/min/mg	340 µL/min/mg	–
O=C(Cn1cnc2c(C(F)(F)F)cccc2c1=O)NCCc1ccc(Cl)cc1	286 nM	306 nM	> 399 µL/min/mg	397 µL/min/mg	–
Cc1cccc2c(=O)n(CC(=O)NCCc3ccc(Cl)cc3)cnc12	802 nM	358 nM	706 µL/min/mg	224 µL/min/mg	–
C/C(=C\c1nc(Cn2cnc3ncn(C)c3c2=O)no1)c1ccc(Cl)cc1	165 nM	274 nM	< 14 µL/min/mg	76 µL/min/mg	–
Cc1cccc2c(=O)n(CC(=O)NCCc3ccc(OC(F)F)cc3)cnc12	685 nM	142 nM	> 399 µL/min/mg	194 µL/min/mg	EC50 [23]: > 25000 nM; EC50 [24]: > 25000 nM; IC50 [25]: > 20000 nM; IC50 [14]: 2620 nM; IC50 [15]: 6270 nM; EC50 [16]: > 47000 nM; EC50 [17]: > 47000 nM; IC50 [26]: > 20000 nM
COc1ccccc1CCNC(=O)Cn1cnc2c(C)cccc2c1=O	> 16700 nM	> 16700 nM	–	–	–
C/C(=C\c1noc(Cn2cnc3ncn(C)c3c2=O)n1)c1ccc(Cl)cc1	71 nM	75 nM	< 14 µL/min/mg	< 14 µL/min/mg	fraction unbound [7]: 0.033; AUC(0-inf) [27]: 117 µM·h; fCmax (Rattus norvegicus [28]): 0.2 µM; Tmax [29]: 2 h; half-life [30]: 10 h; Cmax [31]: 6.5 µM; Ratio [32]: 4; IC50 [14]: 55 nM; IC50 [15]: 63 nM; EC50 [16]: > 40000 nM; EC50 [17]: > 40000 nM
